Data taken from publication PMC10806771 (Chemical Science, 2023).
Entries after “also recorded” stand apart in the source; their conditions may differ. One block for each compound: values may come before it.

What was measured:
trastuzumab [1] = molecular target: T1, trastuzumab (Homo sapiens, UniProt P01857); assay: Random conjugation experiments with trastuzumab, LC-FTMS; format: biochemical; settings: 10 eq., 16h, RT, pH 9.5
trastuzumab [2] = molecular target: T1, trastuzumab; assay: Template-directed conjugation to trastuzumab, LC-FTMS analysis; format: biochemical; settings: payload transferred with Fc-III-L6Orn carbonate reactive conjugate
[3] = cited from earlier work
[4] = tested on: mice bearing MDA-MB-231 (PD-L1hi) tumor xenograft; assay: [64Cu]Cu-atezolizumab biodistribution study; format: in vivo, mouse; settings: n = 4, ± SD
Summary of the method: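 Each received an i.v. dose of 0.25 MBq labelled conjugate (0.05 μg), given with 49.95 μg unlabelled parent antibody to saturate nonspecific Fc receptors. Animals were killed at 2, 24 and 48 h; organs collected, weighed and counted, and results given as %ID g−1. Blocking group at 24 h: co-injected 2 mg unlabelled antibody per mouse. n = 4 per group.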

[5] = tested on: mice bearing MDA-MB-231 xenograft; assay: [64Cu]Cu-atezolizumab PET/CT imaging study; format: in vivo, mouse; settings: 9 MBq i.v.; 2, 24, 48 h
[6] = 24 h p.i. + blocking (2 mg cold atezolizumab)

T1 sequence (P01857 1-330 isoform P01857-1): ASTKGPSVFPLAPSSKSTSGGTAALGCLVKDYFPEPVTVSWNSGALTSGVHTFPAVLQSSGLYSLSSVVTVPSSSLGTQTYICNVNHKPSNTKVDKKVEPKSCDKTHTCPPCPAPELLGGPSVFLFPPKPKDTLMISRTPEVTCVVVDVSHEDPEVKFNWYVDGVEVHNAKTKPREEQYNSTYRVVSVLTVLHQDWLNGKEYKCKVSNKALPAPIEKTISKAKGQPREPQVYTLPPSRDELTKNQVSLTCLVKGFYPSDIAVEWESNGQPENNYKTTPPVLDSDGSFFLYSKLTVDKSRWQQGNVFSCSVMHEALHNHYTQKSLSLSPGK

Compound: O=C(O)CN1CCN(CC(=O)O)CCN(CC(=O)ON2C(=O)CCC2=O)CCN(CC(=O)O)CC1 [DOTA-NHS]
Labeled mAb (trastuzumab [1]): 73%
Selectivity Fc/Fab (trastuzumab [1]): 1.46

Compound: DCAWH N GELVWCT NH2 (disulfide) [FITC]
Labeled mAb (trastuzumab [2]): 95%
Selectivity Fc/Fab (trastuzumab [2]): Fc selective

Compound: DCAWH N GELVWCT NH2 (disulfide) [NODAGA]
Labeled mAb (trastuzumab [2]): 97%
Selectivity Fc/Fab (trastuzumab [2]): Fc selective

Compound: PNU-159682
Labeled mAb (trastuzumab [2]): 46%
Selectivity Fc/Fab (trastuzumab [2]): 5.40
Cytotoxicity relative to doxorubicin [3]: more than thousandfold increased cytotoxicity compared to doxorubicin

Compound: [^64Cu]Cu-atezolizumab: atezolizumab-NODAGA prepared with Fc-III-L6Orn-carbonate-NODAGA, radiolabeled with copper-64
Biodistribution, Blood ([4]; 2 h p.i., i.v. 0.25 MBq): 6.3 ± 3.8 % ID g^−1
Biodistribution, Bone ([4]; 2 h p.i., i.v. 0.25 MBq): 2.5 ± 0.4 % ID g^−1
Biodistribution, Heart ([4]; 2 h p.i., i.v. 0.25 MBq): 7.8 ± 0.6 % ID g^−1
Biodistribution, Kidney ([4]; 2 h p.i., i.v. 0.25 MBq): 11.8 ± 1.3 % ID g^−1
Biodistribution, Large intestine ([4]; 2 h p.i., i.v. 0.25 MBq): 1.2 ± 0.5 % ID g^−1
Biodistribution, Liver ([4]; 2 h p.i., i.v. 0.25 MBq): 8.2 ± 0.1 % ID g^−1
Biodistribution, Lung ([4]; 2 h p.i., i.v. 0.25 MBq): 14.3 ± 1 % ID g^−1
Biodistribution, Muscle ([4]; 2 h p.i., i.v. 0.25 MBq): 1.3 ± 0.1 % ID g^−1
Biodistribution, Pancreas ([4]; 2 h p.i., i.v. 0.25 MBq): 1.8 ± 1.6 % ID g^−1
Biodistribution, Skin ([4]; 2 h p.i., i.v. 0.25 MBq): 1.1 ± 0.3 % ID g^−1
Biodistribution, Small intestine ([4]; 2 h p.i., i.v. 0.25 MBq): 3.8 ± 0.9 % ID g^−1
Biodistribution, Spleen ([4]; 2 h p.i., i.v. 0.25 MBq): 28.1 ± 4 % ID g^−1
Biodistribution, Stomach ([4]; 2 h p.i., i.v. 0.25 MBq): 1.6 ± 0.6 % ID g^−1
Biodistribution, Tumor (MDA-MB-231) ([4]; 2 h p.i., i.v. 0.25 MBq): 5 ± 1.2 % ID g^−1
Biodistribution, Blood [4, 6]: 10.9 ± 0.9 % ID g^−1
Biodistribution, Bone [4, 6]: 1.7 ± 0.1 % ID g^−1
Biodistribution, Heart [4, 6]: 4 ± 0.3 % ID g^−1
Biodistribution, Kidney [4, 6]: 4.2 ± 0.1 % ID g^−1
Biodistribution, Large intestine [4, 6]: 2.7 ± 0.2 % ID g^−1
Biodistribution, Liver [4, 6]: 5.3 ± 0.6 % ID g^−1
Biodistribution, Lung [4, 6]: 6.4 ± 0.7 % ID g^−1
Biodistribution, Muscle [4, 6]: 1 ± 0.2 % ID g^−1
Biodistribution, Pancreas [4, 6]: 3.6 ± 0.2 % ID g^−1
Biodistribution, Skin [4, 6]: 2.5 ± 0.4 % ID g^−1
Biodistribution, Small intestine [4, 6]: 2.6 ± 0.1 % ID g^−1
Biodistribution, Spleen [4, 6]: 17.9 ± 0.1 % ID g^−1
Biodistribution, Stomach [4, 6]: 1.5 ± 0.3 % ID g^−1
Biodistribution, Tumor (MDA-MB-231) [4, 6]: 4.3 ± 1 % ID g^−1
Biodistribution, Blood ([4]; 24 h p.i., i.v. 0.25 MBq): 3.1 ± 1.7 % ID g^−1
Biodistribution, Bone ([4]; 24 h p.i., i.v. 0.25 MBq): 4.2 ± 1.7 % ID g^−1
Biodistribution, Heart ([4]; 24 h p.i., i.v. 0.25 MBq): 6.8 ± 0.5 % ID g^−1
Biodistribution, Kidney ([4]; 24 h p.i., i.v. 0.25 MBq): 11.9 ± 1.3 % ID g^−1
Biodistribution, Large intestine ([4]; 24 h p.i., i.v. 0.25 MBq): 6.1 ± 0.9 % ID g^−1
Biodistribution, Liver ([4]; 24 h p.i., i.v. 0.25 MBq): 11.8 ± 1.9 % ID g^−1
Biodistribution, Lung ([4]; 24 h p.i., i.v. 0.25 MBq): 14.2 ± 1.9 % ID g^−1
Biodistribution, Muscle ([4]; 24 h p.i., i.v. 0.25 MBq): 2.8 ± 0.6 % ID g^−1
Biodistribution, Pancreas ([4]; 24 h p.i., i.v. 0.25 MBq): 9.6 ± 3.6 % ID g^−1
Biodistribution, Skin ([4]; 24 h p.i., i.v. 0.25 MBq): 2.7 ± 0.7 % ID g^−1
Biodistribution, Small intestine ([4]; 24 h p.i., i.v. 0.25 MBq): 8.7 ± 0.9 % ID g^−1
Biodistribution, Spleen ([4]; 24 h p.i., i.v. 0.25 MBq): 42.8 ± 10.7 % ID g^−1
Biodistribution, Stomach ([4]; 24 h p.i., i.v. 0.25 MBq): 4.5 ± 2.3 % ID g^−1
Biodistribution, Tumor (MDA-MB-231) ([4]; 24 h p.i., i.v. 0.25 MBq): 11.4 ± 1.8 % ID g^−1
Biodistribution, Blood ([4]; 48 h p.i., i.v. 0.25 MBq): 2 ± 1.2 % ID g^−1
Biodistribution, Bone ([4]; 48 h p.i., i.v. 0.25 MBq): 2.2 ± 0.4 % ID g^−1
Biodistribution, Heart ([4]; 48 h p.i., i.v. 0.25 MBq): 3.8 ± 0.6 % ID g^−1
Biodistribution, Kidney ([4]; 48 h p.i., i.v. 0.25 MBq): 8 ± 1.8 % ID g^−1
Biodistribution, Large intestine ([4]; 48 h p.i., i.v. 0.25 MBq): 3.7 ± 1 % ID g^−1
Biodistribution, Liver ([4]; 48 h p.i., i.v. 0.25 MBq): 8.5 ± 1.6 % ID g^−1
Biodistribution, Lung ([4]; 48 h p.i., i.v. 0.25 MBq): 6.6 ± 0.7 % ID g^−1
Biodistribution, Muscle ([4]; 48 h p.i., i.v. 0.25 MBq): 1.1 ± 0.1 % ID g^−1
Biodistribution, Pancreas ([4]; 48 h p.i., i.v. 0.25 MBq): 3.1 ± 0.2 % ID g^−1
Biodistribution, Skin ([4]; 48 h p.i., i.v. 0.25 MBq): 2 ± 0.8 % ID g^−1
Biodistribution, Small intestine ([4]; 48 h p.i., i.v. 0.25 MBq): 4.8 ± 1.3 % ID g^−1
Biodistribution, Spleen ([4]; 48 h p.i., i.v. 0.25 MBq): 21.3 ± 6.5 % ID g^−1
Biodistribution, Stomach ([4]; 48 h p.i., i.v. 0.25 MBq): 2.1 ± 0.5 % ID g^−1
Biodistribution, Tumor (MDA-MB-231) ([4]; 48 h p.i., i.v. 0.25 MBq): 5.5 ± 2.1 % ID g^−1
PET observations [5]: an important uptake of the radiotracer was observed in liver and in spleen; also recorded: increased contrast of the tumor over time with an optimum at 24 h

The next lines start with the values.

Labeled mAb (trastuzumab [2]): 73%
Selectivity Fc/Fab (trastuzumab [2]): 5.70
Compound: DCAWH N GELVWCT NH2 (disulfide) [DM1]

Labeled mAb (trastuzumab [2]): 68%
Selectivity Fc/Fab (trastuzumab [2]): 6.80
Compound: DCAWH N GELVWCT NH2 (disulfide) [DM4]
